Measurements published in ChEMBL document CHEMBL4177600, “Identification of novel PI3K inhibitors through a scaffold hopping strategy” (Bioorg Med Chem Lett, 2017).
pEC50, pIC50, pKi: −log10 of the molar value. Converted amounts (≈) assume the structure as drawn. Values belong to the molecule of their own block, whether it stands above or below them.

Experiments:
[1] = target: Serine/threonine-protein kinase mTOR (Homo sapiens, UniProt P42345); experiment: Inhibition of recombinant human GST-tagged mTOR catalytic domain (1360 to 2549 residues) expressed in baculovirus expression system by AlexaFluor647-labeled kinase tracer 314 based LanthaScreen assay
[2] = Stability in human liver microsomes assessed as parent compound remaining at 0.5 uM after 30 mins by LC-MS/MS analysis; assay type: ADME, microsome; details: read-out: Stability
Procedure, shortened: (§1)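 Single time-point stability assay: 0.5 µM compound, 0.5 mg/ml human or mouse liver microsomes in 0.1 M potassium phosphate pH 7.4, with NADPH-regenerating system, 30 min at 37 °C with shaking. Reaction quenched with acetonitrile/0.1% formic acid and centrifuged; supernatant analysed by LC-MS/MS. Reported as percent remaining; duplicates.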

[3] = Stability in mouse liver microsomes assessed as parent compound remaining at 0.5 uM after 30 mins by LC-MS/MS analysis; assay type: ADME, microsome; details: read-out: Stability; procedure, shortened: as §1
[4] = target: T1, CYP1A2 (Homo sapiens, UniProt P05177); experiment: Inhibition of CYP1A2 (unknown origin) at 10 uM relative to control; assay type: ADME
T1 sequence (P05177 whole entry): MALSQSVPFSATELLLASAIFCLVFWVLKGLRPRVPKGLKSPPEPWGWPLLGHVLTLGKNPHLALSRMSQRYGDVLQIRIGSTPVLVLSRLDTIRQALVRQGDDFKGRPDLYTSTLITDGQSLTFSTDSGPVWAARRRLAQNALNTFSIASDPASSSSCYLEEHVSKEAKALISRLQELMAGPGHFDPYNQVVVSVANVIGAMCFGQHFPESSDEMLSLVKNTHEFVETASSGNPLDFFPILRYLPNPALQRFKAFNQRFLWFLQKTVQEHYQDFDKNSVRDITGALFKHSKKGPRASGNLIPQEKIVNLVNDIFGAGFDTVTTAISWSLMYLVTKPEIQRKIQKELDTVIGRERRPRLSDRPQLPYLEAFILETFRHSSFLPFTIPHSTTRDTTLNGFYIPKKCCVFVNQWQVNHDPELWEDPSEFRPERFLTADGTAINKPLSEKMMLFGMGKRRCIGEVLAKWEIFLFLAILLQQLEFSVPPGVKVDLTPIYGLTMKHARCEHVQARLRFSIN
Procedure, shortened: (§2)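 CYP1A2, 2C9, 2C19, 2D6 and 3A4 inhibition measured at 10 µM test compound in duplicate; percent inhibition reported.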

[5] = target: CYP2C9 (Homo sapiens, UniProt P11712); experiment: Inhibition of CYP2C9 (unknown origin) at 10 uM relative to control; assay type: ADME; procedure, shortened: as §2
Sequence of CYP2C9 (P11712 whole entry): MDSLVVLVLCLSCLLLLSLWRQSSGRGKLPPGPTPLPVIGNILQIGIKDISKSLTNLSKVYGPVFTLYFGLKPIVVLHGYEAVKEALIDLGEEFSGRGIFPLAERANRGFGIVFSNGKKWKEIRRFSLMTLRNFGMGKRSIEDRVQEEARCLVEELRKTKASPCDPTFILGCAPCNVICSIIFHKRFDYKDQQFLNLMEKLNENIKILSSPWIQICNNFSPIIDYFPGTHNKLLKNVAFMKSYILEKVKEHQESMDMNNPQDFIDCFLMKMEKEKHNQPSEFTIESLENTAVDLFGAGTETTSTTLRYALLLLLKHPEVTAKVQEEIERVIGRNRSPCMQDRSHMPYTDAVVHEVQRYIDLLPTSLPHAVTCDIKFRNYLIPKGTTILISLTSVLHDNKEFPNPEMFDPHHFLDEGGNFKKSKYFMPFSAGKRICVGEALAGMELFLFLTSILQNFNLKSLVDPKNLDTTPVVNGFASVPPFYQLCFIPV

[6] = target: CYP2C19 (Homo sapiens, UniProt P33261); experiment: Inhibition of CYP2C19 (unknown origin) at 10 uM relative to control; assay type: ADME; procedure, shortened: as §2
Sequence of CYP2C19 (P33261 whole entry): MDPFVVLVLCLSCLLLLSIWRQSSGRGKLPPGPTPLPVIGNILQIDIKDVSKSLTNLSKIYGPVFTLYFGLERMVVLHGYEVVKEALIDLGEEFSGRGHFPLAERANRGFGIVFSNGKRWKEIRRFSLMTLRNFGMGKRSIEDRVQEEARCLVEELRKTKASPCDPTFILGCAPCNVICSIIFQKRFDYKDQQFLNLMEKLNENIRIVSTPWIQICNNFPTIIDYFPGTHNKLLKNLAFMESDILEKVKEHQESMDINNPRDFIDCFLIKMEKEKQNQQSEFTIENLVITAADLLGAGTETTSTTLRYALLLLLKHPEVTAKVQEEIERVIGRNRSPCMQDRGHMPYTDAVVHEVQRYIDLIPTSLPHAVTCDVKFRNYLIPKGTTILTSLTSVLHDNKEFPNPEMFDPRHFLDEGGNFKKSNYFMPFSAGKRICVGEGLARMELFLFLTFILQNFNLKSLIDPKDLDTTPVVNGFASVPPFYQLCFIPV

[7] = target: CYP2D6 (Homo sapiens, UniProt P10635); experiment: Inhibition of CYP2D6 (unknown origin) at 10 uM relative to control; assay type: ADME; procedure, shortened: as §2
Sequence of CYP2D6 (P10635 whole entry): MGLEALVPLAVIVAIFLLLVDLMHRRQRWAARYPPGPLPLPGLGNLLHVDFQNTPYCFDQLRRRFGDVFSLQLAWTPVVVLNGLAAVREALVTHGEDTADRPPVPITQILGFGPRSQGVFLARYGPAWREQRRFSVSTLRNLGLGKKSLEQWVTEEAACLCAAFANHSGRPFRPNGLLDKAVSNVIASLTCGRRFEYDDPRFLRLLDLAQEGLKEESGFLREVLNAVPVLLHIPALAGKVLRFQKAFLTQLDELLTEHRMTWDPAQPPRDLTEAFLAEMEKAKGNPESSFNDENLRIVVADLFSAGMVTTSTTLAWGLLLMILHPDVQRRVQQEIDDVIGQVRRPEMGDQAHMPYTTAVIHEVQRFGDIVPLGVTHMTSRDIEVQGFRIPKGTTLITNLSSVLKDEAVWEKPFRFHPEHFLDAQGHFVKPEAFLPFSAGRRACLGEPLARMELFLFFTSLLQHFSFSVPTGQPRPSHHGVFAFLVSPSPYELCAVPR

[8] = target: CYP3A4 (Homo sapiens, UniProt P08684); experiment: Inhibition of CYP3A4 (unknown origin) at 10 uM relative to control; assay type: ADME; procedure, shortened: as §2
Sequence of CYP3A4 (P08684 whole entry): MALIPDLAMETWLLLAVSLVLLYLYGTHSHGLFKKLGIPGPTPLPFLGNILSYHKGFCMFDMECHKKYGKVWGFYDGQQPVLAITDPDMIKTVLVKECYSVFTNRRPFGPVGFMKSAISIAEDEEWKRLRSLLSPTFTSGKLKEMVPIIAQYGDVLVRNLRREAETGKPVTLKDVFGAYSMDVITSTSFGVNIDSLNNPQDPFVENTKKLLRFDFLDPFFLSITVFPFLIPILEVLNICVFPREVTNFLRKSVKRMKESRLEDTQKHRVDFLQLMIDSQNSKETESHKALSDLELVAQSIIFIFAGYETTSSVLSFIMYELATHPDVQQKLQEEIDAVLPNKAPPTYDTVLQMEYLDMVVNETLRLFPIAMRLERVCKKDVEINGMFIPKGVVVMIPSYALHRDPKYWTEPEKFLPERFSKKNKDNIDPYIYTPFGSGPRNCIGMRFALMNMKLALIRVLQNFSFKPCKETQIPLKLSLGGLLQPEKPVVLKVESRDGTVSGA

[9] = Kinetic solubility of the compound in phosphate buffered saline at pH 7.4 at 1 to 2 mg measured after 24 hrs by HPLC analysis; assay type: physicochemical; details: read-out: Kinetic_solubility
Procedure, shortened: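 Solid compound (1–2 mg) in 1 mL PBS, pH 7.4, inverted in test tubes for 24 h. Samples centrifuged, supernatant analysed by HPLC with diode-array detection, with peak area compared to a standard of known concentration. LC-MS/MS used when UV signal was too low or the chromophore poor. Reported in µM.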

[10] = Permeability of the compound at 300 uL after 5 hrs by PAMPA; assay type: ADME; details: read-out: permeability
Procedure, shortened: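 Pre-coated PAMPA plates with a tri-layer phospholipid membrane. Donor held compound in PBS at the highest concentration soluble in PBS; acceptor was PBS. Incubated 5 h at room temperature, with propranolol and sorafenib (10 µM) as high and low permeability controls. Donor and acceptor concentrations measured by LC-MS/MS; Pe (10^-6 cm/s) calculated from acceptor/equilibrium concentrations, 0.3 cm² area and well volumes.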

[11] = Half-life in BALB-C mouse at 8 mg/kg, iv by LC-MS/MS analysis; assay type: ADME, organism-based; details: in vivo
Procedure, shortened: (§3)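 BALB-C mice dosed IV (10% NMP/50% PEG300/40% saline) or PO (10% NMP/90% PEG300). Plasma sampled at 6 (IV) or 8 (PO) time points; compound measured by LC/MS/MS. Parameters from bicompartmental model fit; each value is the mean of 3 independent samples.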

[12] = Clearance in BALB-C mouse at 8 mg/kg, iv by LC-MS/MS analysis; assay type: ADME, organism-based; details: in vivo
Procedure, shortened: (§4)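 Mice (BALB-C) given IV dose in 10% NMP/50% PEG300/40% saline; plasma sampled at 6 times, levels by LC/MS/MS.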

[13] = Volume of distribution in BALB-C mouse at 8 mg/kg, iv by LC-MS/MS analysis; assay type: ADME, organism-based; details: in vivo
Procedure, shortened: (§5)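 BALB-C mice dosed IV in 10% NMP/50% PEG300/40% saline or PO in 10% NMP/90% PEG300. Plasma sampled at 6 (IV) or 8 (PO) time points and quantified by LC/MS/MS. Parameters come from a bicompartmental model fit; values are means of 3 independent samples. Plasma levels were compared with AKT-P EC50 from U2OS cells converted to ng/ml.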

[14] = AUC (infinity) in BALB-C mouse at 8 mg/kg, iv by LC-MS/MS analysis; assay type: ADME, organism-based; parameters: dose 8 mg/kg, time infinity, route intravenous; details: in vivo; procedure, shortened: as §3
[15] = Tmax in BALB-C mouse at 8 mg/kg, po by LC-MS/MS analysis; assay type: ADME, organism-based; details: in vivo; procedure, shortened: as §5
[16] = Cmax in BALB-C mouse at 8 mg/kg, po by LC-MS/MS analysis; assay type: ADME, organism-based; parameters: dose 8 mg/kg, route oral; details: in vivo; procedure, shortened: as §3
[17] = AUC (infinity) in BALB-C mouse at 8 mg/kg, po by LC-MS/MS analysis; assay type: ADME, organism-based; parameters: dose 8 mg/kg, route oral, time infinity; details: in vivo; procedure, shortened: as §3
[18] = Half-life in BALB-C mouse at 8 mg/kg, po by LC-MS/MS analysis; assay type: ADME, organism-based; details: in vivo; procedure, shortened: as §3
[19] = Oral bioavailability in BALB-C mouse at 8 mg/kg by LC-MS/MS analysis; assay type: ADME, organism-based; details: in vivo; procedure, shortened: as §5
[20] = system: Mus musculus; experiment: Clearance in BALB-C mouse at 8 mg/kg, iv by LC-MS/MS analysis relative to hepatic blood flow; assay type: ADME, organism-based; details: in vivo
[21] = target: Phosphatidylinositol 4,5-bisphosphate 3-kinase catalytic subunit gamma isoform (Homo sapiens, UniProt P48736); experiment: Inhibition of recombinant full-length human N-terminal His6-tagged p110gamma expressed in baculovirus infected Sf21 insect cells using PIP2 as substrate by HTRF assay; details: read-out: Ki(app)
[22] = target: PI3-kinase p110-alpha/p85-alpha (Homo sapiens, UniProt P42336); experiment: Inhibition of full-length human P110alpha (1 to 1068 residues)/N-terminal GST-fused p85alpha (1 to 724 residues) expressed in baculovirus expression system by ADP Hunter assay; details: read-out: Ki(app)
[23] = target: PI3-kinase p110-delta/p85-alpha (Homo sapiens, UniProt O00329); experiment: Inhibition of recombinant human full-length N-terminal His6-tagged p110delta/human full-length p85alpha expressed in baculovirus infected Sf21 insect cells using PIP2 as substrate by HTRF assay; details: read-out: Ki(app)
[24] = target: PI3K p110 beta/p85 alpha (Homo sapiens, UniProt P42338); experiment: Inhibition of p110beta/85alpha (unknown origin) using PIP2 as substrate by HTRF assay; assay type: protein-complex assay; details: read-out: Ki(app)
Sequence of PI3K p110 beta/p85 alpha (P27986 whole entry): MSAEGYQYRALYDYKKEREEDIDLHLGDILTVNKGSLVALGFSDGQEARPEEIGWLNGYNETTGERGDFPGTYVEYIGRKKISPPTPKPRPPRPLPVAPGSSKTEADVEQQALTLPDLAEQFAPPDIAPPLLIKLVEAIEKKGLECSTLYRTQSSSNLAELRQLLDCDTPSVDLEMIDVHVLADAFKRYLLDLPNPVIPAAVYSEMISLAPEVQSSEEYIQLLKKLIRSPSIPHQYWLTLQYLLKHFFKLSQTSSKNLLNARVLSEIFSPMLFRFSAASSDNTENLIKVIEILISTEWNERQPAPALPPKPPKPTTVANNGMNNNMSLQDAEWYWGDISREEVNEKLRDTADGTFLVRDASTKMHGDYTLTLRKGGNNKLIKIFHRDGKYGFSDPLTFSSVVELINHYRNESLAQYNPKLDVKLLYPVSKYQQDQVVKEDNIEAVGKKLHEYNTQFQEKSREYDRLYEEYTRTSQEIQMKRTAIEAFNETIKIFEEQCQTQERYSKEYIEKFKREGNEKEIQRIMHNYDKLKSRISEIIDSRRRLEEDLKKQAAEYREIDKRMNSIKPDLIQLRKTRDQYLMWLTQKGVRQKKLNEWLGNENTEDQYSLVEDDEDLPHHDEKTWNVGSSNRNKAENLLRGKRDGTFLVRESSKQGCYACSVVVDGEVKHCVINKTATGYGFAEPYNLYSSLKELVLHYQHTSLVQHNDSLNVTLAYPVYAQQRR
Sequence of PI3K p110 beta/p85 alpha (P42338 whole entry): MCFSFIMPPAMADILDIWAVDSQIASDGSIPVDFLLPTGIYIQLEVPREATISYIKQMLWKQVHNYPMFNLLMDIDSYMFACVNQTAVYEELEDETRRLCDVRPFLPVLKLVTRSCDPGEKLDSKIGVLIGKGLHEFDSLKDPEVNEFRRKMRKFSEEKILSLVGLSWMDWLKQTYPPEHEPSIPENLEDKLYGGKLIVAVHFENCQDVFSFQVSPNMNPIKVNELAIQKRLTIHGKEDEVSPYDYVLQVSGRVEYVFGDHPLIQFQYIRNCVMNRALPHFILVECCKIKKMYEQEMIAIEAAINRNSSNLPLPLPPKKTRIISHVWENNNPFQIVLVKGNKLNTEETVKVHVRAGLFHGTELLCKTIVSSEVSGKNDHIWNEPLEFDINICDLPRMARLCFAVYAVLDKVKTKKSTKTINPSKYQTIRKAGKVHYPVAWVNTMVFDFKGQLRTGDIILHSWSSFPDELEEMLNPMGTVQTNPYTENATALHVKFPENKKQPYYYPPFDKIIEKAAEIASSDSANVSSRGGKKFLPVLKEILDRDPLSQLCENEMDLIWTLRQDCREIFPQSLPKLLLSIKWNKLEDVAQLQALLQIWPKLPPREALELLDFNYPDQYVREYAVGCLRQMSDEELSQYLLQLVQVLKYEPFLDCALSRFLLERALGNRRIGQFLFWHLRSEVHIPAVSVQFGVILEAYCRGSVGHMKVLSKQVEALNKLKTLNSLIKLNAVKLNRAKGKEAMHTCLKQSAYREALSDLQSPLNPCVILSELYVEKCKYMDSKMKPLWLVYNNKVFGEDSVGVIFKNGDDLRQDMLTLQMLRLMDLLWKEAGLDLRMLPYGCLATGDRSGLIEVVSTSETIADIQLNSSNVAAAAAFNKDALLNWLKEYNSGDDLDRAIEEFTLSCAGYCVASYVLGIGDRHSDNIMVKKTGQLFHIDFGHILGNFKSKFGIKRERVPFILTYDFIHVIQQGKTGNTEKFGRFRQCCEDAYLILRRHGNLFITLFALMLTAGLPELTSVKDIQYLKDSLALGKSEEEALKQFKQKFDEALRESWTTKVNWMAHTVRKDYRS

[25] = Inhibition of PI3K in serum-stimulated human U2OS cells assessed as decrease in AKT1 phosphorylation at S473 by C-ELISA; assay type: cell-based
Procedure, shortened: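 U2OS osteosarcoma cells grown in 0.1% FBS, then serum-stimulated; endogenous phospho-Akt1 (Ser473) quantified by cell ELISA with chemiluminescent substrate. EC50 from sigmoid dose-response fit; two independent experiments in duplicate.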

[26] = target: Voltage-gated inwardly rectifying potassium channel KCNH2 (Homo sapiens, UniProt Q12809); experiment: Inhibition of human ERG by Tracer Red dye based fluorescence polarization assay
Sequence of Voltage-gated inwardly rectifying potassium channel KCNH2 (Q12809 whole entry): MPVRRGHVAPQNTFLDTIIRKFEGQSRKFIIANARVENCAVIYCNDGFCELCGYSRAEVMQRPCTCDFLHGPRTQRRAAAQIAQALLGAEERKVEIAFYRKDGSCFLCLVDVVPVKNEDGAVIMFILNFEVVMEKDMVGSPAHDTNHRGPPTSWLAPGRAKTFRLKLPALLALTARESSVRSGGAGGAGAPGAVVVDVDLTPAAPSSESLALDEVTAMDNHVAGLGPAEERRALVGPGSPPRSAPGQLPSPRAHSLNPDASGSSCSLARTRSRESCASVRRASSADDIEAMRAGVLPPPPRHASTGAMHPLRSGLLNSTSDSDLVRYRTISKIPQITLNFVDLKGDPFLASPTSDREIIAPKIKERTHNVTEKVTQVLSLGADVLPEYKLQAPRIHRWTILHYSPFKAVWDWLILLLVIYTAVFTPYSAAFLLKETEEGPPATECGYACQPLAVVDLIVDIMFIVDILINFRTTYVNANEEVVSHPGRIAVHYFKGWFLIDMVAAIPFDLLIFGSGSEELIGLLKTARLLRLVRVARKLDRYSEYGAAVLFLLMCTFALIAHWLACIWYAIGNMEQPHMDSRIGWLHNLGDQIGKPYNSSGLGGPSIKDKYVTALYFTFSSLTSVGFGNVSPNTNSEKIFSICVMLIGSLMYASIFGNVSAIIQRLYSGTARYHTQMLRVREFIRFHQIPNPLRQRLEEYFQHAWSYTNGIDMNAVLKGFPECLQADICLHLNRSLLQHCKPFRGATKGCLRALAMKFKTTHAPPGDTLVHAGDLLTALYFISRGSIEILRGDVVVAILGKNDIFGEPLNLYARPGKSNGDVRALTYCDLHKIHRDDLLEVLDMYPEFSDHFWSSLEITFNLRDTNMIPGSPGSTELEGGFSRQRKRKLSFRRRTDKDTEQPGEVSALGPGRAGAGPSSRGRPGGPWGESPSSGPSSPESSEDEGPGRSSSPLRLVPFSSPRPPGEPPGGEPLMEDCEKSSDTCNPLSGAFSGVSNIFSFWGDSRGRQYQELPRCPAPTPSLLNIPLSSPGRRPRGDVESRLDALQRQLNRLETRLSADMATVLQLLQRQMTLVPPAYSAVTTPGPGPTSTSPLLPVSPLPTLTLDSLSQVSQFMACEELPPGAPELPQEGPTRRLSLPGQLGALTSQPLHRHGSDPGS
Procedure, shortened: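 hERG binding measured with Predictor hERG kit per kit instructions, read by fluorescence polarization.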

[27] = Half-life in BALB-C mouse at 5 mg/kg, iv by LC-MS/MS analysis; assay type: ADME, organism-based; details: in vivo; procedure, shortened: as §3
[28] = Clearance in BALB-C mouse at 5 mg/kg, iv by LC-MS/MS analysis; assay type: ADME, organism-based; details: in vivo; procedure, shortened: as §4
[29] = Volume of distribution in BALB-C mouse at 5 mg/kg, iv by LC-MS/MS analysis; assay type: ADME, organism-based; details: in vivo; procedure, shortened: as §5
[30] = AUC (infinity) in BALB-C mouse at 5 mg/kg, iv by LC-MS/MS analysis; assay type: ADME, organism-based; parameters: dose 5 mg/kg, time infinity, route intravenous; details: in vivo; procedure, shortened: as §3
[31] = Tmax in BALB-C mouse at 10 mg/kg, po by LC-MS/MS analysis; assay type: ADME, organism-based; details: in vivo; procedure, shortened: as §5
[32] = Cmax in BALB-C mouse at 10 mg/kg, po by LC-MS/MS analysis; assay type: ADME, organism-based; parameters: dose 10 mg/kg, route oral; details: in vivo; procedure, shortened: as §3
[33] = AUC (infinity) in BALB-C mouse at 10 mg/kg, po by LC-MS/MS analysis; assay type: ADME, organism-based; parameters: dose 10 mg/kg, time infinity, route oral; details: in vivo; procedure, shortened: as §3
[34] = Half-life in BALB-C mouse at 10 mg/kg, po by LC-MS/MS analysis; assay type: ADME, organism-based; details: in vivo; procedure, shortened: as §3
[35] = Oral bioavailability in BALB-C mouse at 10 mg/kg by LC-MS/MS analysis; assay type: ADME, organism-based; details: in vivo; procedure, shortened: as §5
[36] = system: Mus musculus; experiment: Clearance in BALB-C mouse at 5 mg/kg, iv by LC-MS/MS analysis relative to hepatic blood flow; assay type: ADME, organism-based; details: in vivo
[37] = system: Mus musculus; experiment: Time at which plasma concentration stays above cellular EC50 for inhibition of AKT phosphorylation in BALB-C mouse at 10 mg/kg, po measured up to 24 hrs by LC-MS/MS analysis; assay type: organism-based; details: in vivo; procedure, shortened: as §5
[38] = system: U2OS; experiment: Inhibition of AKT phosphorylation in human U2OS cells

pIC50 [1]: 5.31 | remaining at 0.5 h, 0.5 µM [2]: 100% | remaining at 0.5 h, 0.5 µM [3]: 100% | inhibition at 10 µM [4]: < 25% | inhibition at 10 µM [5]: < 25% | inhibition at 10 µM [6]: < 25% | inhibition at 10 µM [7]: < 25% | inhibition at 10 µM [8]: < 25% | solubility kinetic at 24 h [9]: 50 µM (≈ 23.7 µg/mL) | Papp at 5 h [10]: 0.26 ×10⁻⁶ cm/s | half-life [11]: 1.36 h | clearance [12]: 9.33 mL/min/kg | Vd [13]: 0.8 L/kg | AUC(0-inf) [14]: 14200 ng·h/mL | Tmax [15]: 1 h | Cmax [16]: 1130 ng/mL | AUC(0-inf) [17]: 12600 ng·h/mL | half-life [18]: 8.38 h | bioavailability [19]: 88.6% | CL [20]: < 50%
SMILES: CS(=O)(=O)N1CCN(Cc2cn3cc(-c4cnc(N)nc4)nc(N4CCOCC4)c3n2)CC1

pKi [21]: 7.78 | pKi [22]: 8.68 | pKi [23]: 8.08 | pKi [24]: 7.14 | pIC50 [1]: 5.27 | pEC50 [25]: 7.46 | remaining at 0.5 h, 0.5 µM [2]: 100% | remaining at 0.5 h, 0.5 µM [3]: 100% | inhibition at 10 µM [4]: < 25% | inhibition at 10 µM [5]: < 25% | inhibition at 10 µM [6]: < 25% | inhibition at 10 µM [7]: < 25% | inhibition at 10 µM [8]: < 25% | solubility kinetic at 24 h [9]: 100 µM (≈ 50.8 µg/mL) | Papp at 5 h [10]: 1.51 ×10⁻⁶ cm/s | half-life [27]: 0.61 h | clearance [28]: 12.5 mL/min/kg | Vd [29]: 1.24 L/kg | AUC(0-inf) [30]: 8100 ng·h/mL | Tmax [31]: 0.5 h | Cmax [32]: 1370 ng/mL | AUC(0-inf) [33]: 6980 ng·h/mL | half-life [34]: 3.22 h | bioavailability [35]: 43.1% | CL [36]: < 50% | Time [37]: > 12 h | EC50 [38]: 0.01753 µg/mL (≈ 0.0345 µM)
SMILES: CS(=O)(=O)N1CCN(Cc2cc3c(N4CCOCC4)nc(-c4cnc(N)nc4)c(Cl)n3n2)CC1
pIC50 [26]: < 4.52
